# Data taken from ChEMBL document CHEMBL4673294, “The discovery of quinoline derivatives, as NF-κB inducing kinase (NIK) inhibitors with anti-inflammatory effects in vitro, low toxicities against T cell growth” (Bioorg Med Chem, 2021).
# Legend:
# [1] = Intrinsic hepatic clearance in dog; type: ADME, Canis lupus familiaris; details: in vivo, read-out: CLH
# Summary of the method: (§1)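 In vivo intrinsic clearance scaled from microsomal CLint (mL/min/mg protein) × microsomal protein per g liver × liver weight per kg body weight.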
# [2] = Intrinsic hepatic clearance in monkey; type: ADME, Macaca mulatta; details: rhesus monkey, in vivo; read-out: CLH; summary of the method: as §1
# [3] = Antiinflammatory activity in mouse T cells assessed as inhibition of ConA-induced induced T cell proliferation at 0.4 uM incubated for 48 hrs by CCK8 assay relative to control; type: functional
# Summary of the method: (§2)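 Mouse splenic T cells, isolated by negative selection kit, seeded at 2×10^6 cells/mL in RPMI with penicillin/streptomycin and glutamine. Compound at 2 or 0.4 μM (triplicate wells), DMSO control; Con A 5 μg/mL added, 48 h at 37 °C, 5% CO2. CCK8 absorbance; inhibition rate from test, blank and control wells; three independent experiments.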
# [4] = Elimination half life in human liver microsomes incubated for 10 mins followed by potassium phosphate buffer addition and measured up to 60 mins by LC-MS analysis; type: ADME, Microsome; details: time <=70 min, read-out: LambdaZ
# Summary of the method: (§3)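 The test compound was pre-incubated with liver microsomes at 37 °C for 10 min. NCF60 wells received 100 mM potassium phosphate buffer and were incubated 1.0 h at 37 °C. The reaction was stopped with a 1:1 tolbutamide/labetalol mixture at 0, 5, 15, 30 and 60 min, then vortexed and centrifuged at 4 °C. Remaining parent compound in the supernatant was measured by LC-MS, and T1/2 was calculated by first-order kinetics.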
# [5] = Intrinsic clearance in rat liver microsomes assessed per mg protein incubated for 10 mins followed by potassium phosphate buffer addition and measured up to 60 mins by LC-MS analysis; type: ADME, Microsome; details: time <=70 min, read-out: CLH
# Summary of the method: (§4)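 Rat, dog, monkey and human liver microsomes: compound preincubated with microsomes 10 min at 37 °C; samples quenched at 0, 5, 15, 30, 60 min with tolbutamide/labetalol, plus a 60 min no-cofactor control with 100 mM potassium phosphate buffer. Centrifuged, remaining compound by LC-MS; T1/2 and CL by first-order kinetics.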
# [6] = Intrinsic clearance in human liver microsomes assessed per mg protein incubated for 10 mins followed by potassium phosphate buffer addition and measured up to 60 mins by LC-MS analysis; type: ADME, Microsome; details: time <=70 min, read-out: CLH; summary of the method: as §4
# [7] = Volume of distribution in Sprague-Dawley rat at 1 mg/kg, iv administered as single bolus dose by LC-MS analysis; type: ADME, organism-based; details: in vivo
# Summary of the method: (§5)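 Male Sprague-Dawley, 8 weeks old, fasted overnight, n = 3; single IV bolus via tail vein at 1.0 mg/kg in DMSO:PEG200:saline 20:20:60 (0.2 mg/mL). Plasma protein-precipitated with acetonitrile containing internal standards, analysed by LC/MS.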
# [8] = AUC (0 to infinity) in Sprague-Dawley rat at 1 mg/kg, iv administered as single bolus dose by LC-MS analysis; type: ADME, organism-based; parameters: route intravenous, time infinity, dose 1 mg/kg; details: in vivo
# Summary of the method: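 Male Sprague-Dawley rats, 8 weeks old, fasted overnight, received a single rapid tail-vein bolus. Vehicle was DMSO:PEG200:saline 20:20:60 v/v/v at 0.2 mg/mL. Plasma concentrations were followed over time. Plasma was deproteinised with acetonitrile containing verapamil and glibenclamide, diluted with water and analysed by LC/MS. Values are mean ± SD, n = 3 rats.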
# [9] = Intrinsic hepatic clearance in human; type: ADME; details: read-out: CLH; summary of the method: as §1
# [10] = Intrinsic clearance in dog liver microsomes assessed per mg protein incubated for 10 mins followed by potassium phosphate buffer addition and measured up to 60 mins by LC-MS analysis; type: ADME, Canis lupus familiaris, Microsome; details: time <=70 min, read-out: CLH; summary of the method: as §4
# [11] = Initial plasma concentration in Sprague-Dawley rat at 1 mg/kg, iv administered as single bolus dose by LC-MS analysis; type: ADME, organism-based; summary of the method: as §5
# [12] = molecular target: T1, Mitogen-activated protein kinase kinase kinase 14 (Homo sapiens, UniProt Q99558); assay: Inhibition of recombinant N-terminal GST-fused human NIK (319 to 947 residues) expressed in baculovirus expression system incubated for 120 mins in presence of ATP by ADP-glo based luminescence assay
# Summary of the method: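 NIK kinase activity by ADP-Glo: human recombinant MAP3K14 in Tris pH 7.5 buffer with 100 μM Na3VO4, 2 mM DTT, 0.02 mg/mL BSA, 2 mM MgCl2, 5% DMSO; 10 μM ATP; 120 min at room temperature. ADP-Glo reagent 40 min, then detection reagent 40 min; luminescence converted to ADP via standard curve. IC50 from curve fitting; mean ± SD of two independent experiments.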
# Target sequence in this assay (Q99558 whole entry, the tested form may be a part): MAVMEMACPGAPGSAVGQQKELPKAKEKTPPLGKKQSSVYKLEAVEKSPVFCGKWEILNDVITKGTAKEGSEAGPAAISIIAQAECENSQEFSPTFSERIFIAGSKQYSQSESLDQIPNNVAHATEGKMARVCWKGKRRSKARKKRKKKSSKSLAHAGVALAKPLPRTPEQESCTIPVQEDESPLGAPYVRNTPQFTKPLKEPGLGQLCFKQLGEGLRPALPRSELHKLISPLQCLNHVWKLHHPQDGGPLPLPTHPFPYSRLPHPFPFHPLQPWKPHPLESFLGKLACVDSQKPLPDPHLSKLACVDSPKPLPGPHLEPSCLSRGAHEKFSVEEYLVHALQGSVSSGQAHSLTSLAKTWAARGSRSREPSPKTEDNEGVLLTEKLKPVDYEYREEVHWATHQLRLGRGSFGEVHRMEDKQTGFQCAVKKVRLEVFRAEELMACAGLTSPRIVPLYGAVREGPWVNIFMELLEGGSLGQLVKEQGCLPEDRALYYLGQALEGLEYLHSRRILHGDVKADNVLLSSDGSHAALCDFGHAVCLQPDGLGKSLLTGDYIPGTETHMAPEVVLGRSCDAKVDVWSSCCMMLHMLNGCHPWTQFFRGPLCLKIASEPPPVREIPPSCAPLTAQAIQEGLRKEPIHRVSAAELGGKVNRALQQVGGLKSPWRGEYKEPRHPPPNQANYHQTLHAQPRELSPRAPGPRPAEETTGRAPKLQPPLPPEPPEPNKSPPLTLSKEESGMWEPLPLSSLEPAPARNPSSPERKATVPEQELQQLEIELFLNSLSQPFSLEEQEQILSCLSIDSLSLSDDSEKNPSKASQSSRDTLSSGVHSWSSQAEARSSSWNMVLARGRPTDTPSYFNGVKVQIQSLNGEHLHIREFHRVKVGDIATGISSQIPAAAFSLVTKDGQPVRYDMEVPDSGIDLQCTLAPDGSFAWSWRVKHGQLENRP
# [13] = Tmax in Sprague-Dawley rat at 10 mg/kg, po administered as single dose by LC-MS analysis; type: ADME, organism-based; details: in vivo
# Summary of the method: (§6)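 Male Sprague-Dawley, 8 weeks old, fasted overnight, n = 3; single gavage at 10 mg/kg as 1 mg/mL suspension in 0.5% CMC-Na/0.2% Tween 80. Plasma precipitated with acetonitrile plus internal standards; LC/MS quantitation.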
# [14] = Intrinsic clearance in monkey liver microsomes assessed per mg protein incubated for 10 mins followed by potassium phosphate buffer addition and measured up to 60 mins by LC-MS analysis; type: ADME, Macaca mulatta, Microsome; details: rhesus monkey, time <=70 min, read-out: CLH; summary of the method: as §4
# [15] = Half life in Sprague-Dawley rat at 10 mg/kg, po administered as single dose by LC-MS analysis; type: ADME, organism-based; details: in vivo; summary of the method: as §6
# [16] = Oral bioavailability in Sprague-Dawley rat at 10 mg/kg administered as single dose by LC-MS analysis; type: ADME, organism-based; details: in vivo
# [17] = Elimination half life in rat liver microsomes incubated for 10 mins followed by potassium phosphate buffer addition and measured up to 60 mins by LC-MS analysis; type: ADME, Microsome; details: time <=70 min, read-out: LambdaZ; summary of the method: as §3
# [18] = Half life in Sprague-Dawley rat at 1 mg/kg, iv administered as single bolus dose by LC-MS analysis; type: ADME, organism-based; details: in vivo; summary of the method: as §5
# [19] = Clearance in Sprague-Dawley rat at 1 mg/kg, iv administered as single bolus dose by LC-MS analysis; type: ADME, organism-based; details: in vivo; summary of the method: as §5
# J774 = assay: Antiinflammatory activity in mouse J774 cells assessed as inhibition of LPS-induced NO production at 1 uM preincubated for 2 hrs followed by LPS stimulation and measured after 22 hrs by Griess reagent based assay relative to control; type: functional; details: time 24 hrs
# [20] = Elimination half life in monkey liver microsomes incubated for 10 mins followed by potassium phosphate buffer addition and measured up to 60 mins by LC-MS analysis; type: ADME, Macaca mulatta, Microsome; details: rhesus monkey, time <=70 min, read-out: LambdaZ; summary of the method: as §3
# [21] = Cytotoxicity against mouse T cells assessed as cell growth inhibition at 10 uM after 48 hrs by CCK8 assay; type: cell-based
# Summary of the method: (§7)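 Unstimulated mouse splenic T cells (no Con A) exposed to compound at 10 μM; growth measured by absorbance, with rate computed from test, blank and control well absorbances; mean ± SD of three independent experiments.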
# [22] = Elimination half life in dog liver microsomes incubated for 10 mins followed by potassium phosphate buffer addition and measured up to 60 mins by LC-MS analysis; type: ADME, Canis lupus familiaris, Microsome; details: time <=70 min, read-out: LambdaZ; summary of the method: as §3
# [23] = Intrinsic hepatic clearance in rat; type: ADME; details: in vivo, read-out: CLH; summary of the method: as §1
# [24] = AUC (0 to infinity) in Sprague-Dawley rat at 10 mg/kg, po administered as single dose by LC-MS analysis; type: ADME, organism-based; parameters: route oral, time infinity, dose 10 mg/kg; details: in vivo
# Summary of the method: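 Male Sprague-Dawley rats, 8 weeks old, fasted overnight, were dosed once by oral gavage. The compound was suspended at 1.0 mg/mL in saline with 0.5% CMC-Na and 0.2% Tween 80. Plasma concentrations were followed over time. Plasma was deproteinised with acetonitrile containing verapamil and glibenclamide, diluted with water and analysed by LC/MS. Values are mean ± SD, n = 3 rats.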
# [25] = Antiinflammatory activity in mouse T cells assessed as inhibition of ConA-induced induced T cell proliferation at 2 uM incubated for 48 hrs by CCK8 assay relative to control; type: functional; summary of the method: as §2
# [26] = Cmax in Sprague-Dawley rat at 10 mg/kg, po administered as single dose by LC-MS analysis; type: ADME, organism-based; parameters: route oral, dose 10 mg/kg; details: in vivo; summary of the method: as §6
# [27] = molecular target: T1, Mitogen-activated protein kinase kinase kinase 14; assay: Inhibition of recombinant N-terminal GST-fused human NIK (319 to 947 residues) expressed in baculovirus expression system assessed as residual activity at 2 uM incubated for 120 mins in presence of ATP by ADP-glo based luminescence assay relative to control
# Summary of the method: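 Single-point NIK enzyme activity at 2 μM compound with 10 μM ATP; human recombinant MAP3K14, 120 min room-temperature reaction, ADP-Glo luminescence read-out converted to ADP concentration.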
# Target sequence in this assay (Q99558 whole entry, looked up, the tested form may be a part): as the sequence (Q99558 whole entry, the tested form may be a part) above
# [28] = Cytotoxicity against mouse T cells assessed as cell growth inhibition at 10 uM after 48 hrs by CCK8 assay relative to control; type: cell-based; details: read-out: GI; summary of the method: as §7
# JJN-3 = assay: Antiproliferative activity against human JJN-3 cells transfected with plasmid expressing NIK; type: functional, cell-based
structure (smiles),measurement,setting,value
CC(O)(C#Cc1ccc2nccc(-c3cn[nH]c3)c2c1)c1nccs1 (stereo not drawn),CLint scaled,[1],140 mL/min/kg
same,CLint scaled,[2],60.2 mL/min/kg
same,inhibition at 0.4 µM,[3],36.1%
same,half-life,[4],33.1 min
same,microsomal CLint,[5],110 µL/min/mg
same,microsomal CLint,[6],42.6 µL/min/mg
same,Vd,[7],2.73 L/kg
same,AUC(0-inf),[8],408 ng·h/mL
same,CLint scaled,[9],40.2 mL/min/kg
same,microsomal CLint,[10],97.5 µL/min/mg
same,C0,[11],1000 ng/mL
same,IC50,[12],22.1 nM
same,Tmax,[13],54 min
same,microsomal CLint,[14],41.8 µL/min/mg
same,half-life,[15],71.4 min
same,bioavailability,[16],21.7%
same,half-life,[17],12.6 min
same,half-life,[18],22.9 min
same,clearance,[19],43.3 mL/min/kg
same,inhibition at 1 µM,J774,43.8%
same,half-life,[20],33.2 min
same,Activity,[21],Non-Toxic
same,half-life,[22],14.2 min
same,CLint scaled,[23],199 mL/min/kg
same,AUC(0-inf),[24],885 ng·h/mL
same,inhibition at 2 µM,[25],52.5%
same,Cmax,[26],311 ng/mL
CC(O)(C#Cc1ccc2nc(OCCN3CCOCC3)cc(-c3cn[nH]c3)c2c1)c1nccs1 (stereo not drawn),Activity,[27],92%
CC(O)(C#Cc1ccc2nccc(-c3cn[nH]c3)c2c1)c1ccccn1 (stereo not drawn),IC50,[12],591 nM
CC(O)(C#Cc1ccc(N2CCOCC2)c(Nc2ncnc3[nH]ccc23)c1)c1nccs1 (stereo not drawn),Activity,[21],Non-Toxic
CNc1cc(-c2cn[nH]c2)c2cc(C#CC(C)(O)c3nccs3)ccc2n1 (stereo not drawn),inhibition at 0.4 µM,[3],18.4%
same,IC50,[12],26 nM
same,inhibition at 1 µM,J774,46.5%
same,inhibition at 2 µM,[25],34.5%
CC(O)(/C=C/c1ccc2nccc(-c3cn[nH]c3)c2c1)c1nccs1 (stereo not drawn),IC50,[12],2080 nM
CC(O)(C#Cc1ccc2nccc(-c3cn[nH]c3)c2c1)c1cccs1 (stereo not drawn),IC50,[12],524 nM
CC(O)(C#Cc1ccc2nc(O)cc(-c3cn[nH]c3)c2c1)c1nccs1 (stereo not drawn),inhibition at 0.4 µM,[3],23.3%
same,IC50,[12],38.6 nM
same,inhibition at 1 µM,J774,31.4%
same,Activity,[21],Non-Toxic
same,inhibition at 2 µM,[25],27.2%
CC(O)(C#Cc1ccc2c(c1)N(c1nc(N)ncc1Cl)CC2)c1nccs1 (stereo not drawn),inhibition at 0.4 µM,[3],19%
same,IC50,[12],4.9 nM
same,inhibition at 1 µM,J774,43.9%
same,"inhibition at 48 h, 10 µM",[28],30%
same,inhibition at 2 µM,[25],59.6%
CN1CCN(c2cc(-c3cn[nH]c3)c3cc(C#CC(C)(O)c4nccs4)ccc3n2)CC1 (stereo not drawn),inhibition at 0.4 µM,[3],19.4%
same,IC50,[12],175 nM
same,inhibition at 1 µM,J774,41%
same,"inhibition at 48 h, 10 µM",[28],30%
same,inhibition at 2 µM,[25],36.7%
O=C(Nc1ccc2nccc(-c3cn[nH]c3)c2c1)C1CCCC1,Activity,[27],83.6%
CC(C)(O)C#Cc1ccc2nccc(-c3cn[nH]c3)c2c1,IC50,[12],1720 nM
COCCN(C)c1cc(-c2cn[nH]c2)c2cc(C#CC(C)(O)c3nccs3)ccc2n1 (stereo not drawn),inhibition at 0.4 µM,[3],33%
same,IC50,[12],5.2 nM
same,inhibition at 1 µM,J774,51.4%
same,"inhibition at 48 h, 10 µM",[28],30%
same,inhibition at 2 µM,[25],53.1%
Cn1cc(-c2ccnc3ccc(C#CC(C)(C)O)cc23)cn1,Activity,[27],99.1%
OC1(C#Cc2ccc3nccc(-c4cn[nH]c4)c3c2)CCCC1,IC50,[12],564 nM
CN(C)CCN(C)c1cc(-c2cn[nH]c2)c2cc(C#CC(C)(O)c3nccs3)ccc2n1 (stereo not drawn),inhibition at 0.4 µM,[3],19.9%
same,IC50,[12],160 nM
same,inhibition at 1 µM,J774,34.6%
same,Activity,[21],Non-Toxic
same,inhibition at 2 µM,[25],22.7%
OC1(C#Cc2ccc3nccc(-c4cn[nH]c4)c3c2)CCCCC1,IC50,[12],6050 nM
O=C(Nc1ccc2nccc(-c3cn[nH]c3)c2c1)c1nccs1,Activity,[27],72.3%
CN1CCC(n2cc(-c3c[nH]nc3Cl)c3cc(C#CC(C)(C)O)c(F)cc32)CC1,EC50,JJN-3,61 nM
